The test system of series [1] is Plasmodium yoelii. Nature of the series: Antiplasmodial activity against Plasmodium yoelii infected in perorally dosed mice (Mus musculus). The class given is functional. The following applies: po.
In series [2] the test system is Plasmodium berghei. Briefly: Antiplasmodial activity against Plasmodium berghei NK65 infected in Swiss Webster mice (Mus musculus) assessed as average parasitaemia at 100 mg/kg, perorally administered 1 day after infection measured after 21 days post infection. In kind it is functional. The following applies: route oral. In short, it runs like this:
(§1)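 Male Swiss Webster mice (18-20 g, ≥5/group) inoculated i.p. with 2×10^7 P. berghei NK-65 parasitized RBC, given a single oral dose (100 μl, SSV or dilute HCl vehicle); parasitemia by Giemsa-stained tail blood smears days 5–28; activity as % decrease versus untreated controls on day 5.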

For series [3], the system named is Cryptococcus neoformans. Nature of the series: Antifungal activity against Cryptococcus neoformans ATCC 90113. The class given is functional, organism-based. A digest of the protocol: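 Broth microdilution per modified CLSI method; samples serially diluted in 20% DMSO/saline, tested in duplicate; inocula set by OD630 of suspensions in incubation broth; growth read at 630 nm before and after incubation; amphotericin B drug control.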

In series [4] the test system is Plasmodium berghei. Nature of the series: Antiplasmodial activity against Plasmodium berghei NK65 infected in Swiss Webster mice (Mus musculus) assessed as average parasitaemia at 100 mg/kg, perorally administered 1 day after infection measured after 14 days post infection. In kind it is functional. As to conditions: route oral. A digest of the protocol:
as §1

Series [5] can be described thus: Antineuroinflammatory activity in LPS-stimulated rat neonatal microglia assessed as inhibition of PMA-induced superoxide anion production preincubated 15 mins prior to PMA challenge measured after 70 mins. The class given is functional, cell-based.
In series [6] the test system is Plasmodium berghei. Nature of the series: Antiplasmodial activity against Plasmodium berghei NK65 infected in Swiss Webster mice (Mus musculus) assessed as average parasitaemia at 5 mg/kg, perorally administered 1 day after infection for 3 days measured after 10 days post infection. The class given is functional. As to conditions: route oral.
Series [7] has as its system Plasmodium berghei. Briefly: Antiplasmodial activity against Plasmodium berghei NK65 infected in Swiss Webster mice (Mus musculus) assessed as average parasitaemia at 3.3 mg/kg, perorally administered 1 day after infection for 3 days measured after 14 days post infection. The class given is functional. As to conditions: route oral. In short, it runs like this: (§2)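 Male Swiss Webster mice (18-20 g, ≥5/group) inoculated i.p. with 2×10^7 P. berghei NK-65 parasitized RBC; oral dosing (100 μl, SSV or dilute HCl vehicle) once daily for 3 days from day 1; Giemsa-stained tail blood smears days 5–28; inhibition is % decrease versus untreated controls on day 5.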

For series [8], the system named is Plasmodium berghei. Nature of the series: Antiplasmodial activity against Plasmodium berghei NK65 infected in Swiss Webster mice (Mus musculus) assessed as suppression of parasitaemia at 10 mg/kg, intraperitoneally administered 1 day after infection for 3 days measured after 5 days post infection relative to control. The class given is functional. The following applies: Plasmodium berghei, NK65, ip, route intraperitoneal.

The subject of series [9] is Plasmodium berghei. Briefly: Antiplasmodial activity against Plasmodium berghei NK65 infected in Swiss Webster mice (Mus musculus) assessed as inhibition of parasitaemia at 5 mg/kg, perorally administered 1 day after infection for 3 days measured after 5 days post infection. The class given is functional. As to conditions: route oral.
The subject of series [10] is Plasmodium berghei. Nature of the series: Antiplasmodial activity against Plasmodium berghei NK65 infected in Swiss Webster mice (Mus musculus) assessed as parasitaemia cure at 3.3 mg/kg, perorally administered 1 day after infection for 3 days measured after 28 days post infection. The class given is functional. As to conditions: route oral. In short, it runs like this:
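Male Swiss Webster mice (18-20 g), at least 5 per group, inoculated i.p. with 2×10^7 P. berghei NK-65 parasitized red cells from a donor mouse. Oral dosing (100 μl, in SSV or dilute HCl) from day one after infection, three-day modified Peters suppressive schedule. Giemsa-stained tail blood smears from day 5 through day 28. Inhibition is % parasitemia drop on day 5 versus untreated controls. Cure means no parasitemia through day 28.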

Series [11] concerns HeLa. Briefly: Cell cycle arrest in human HeLa cells assessed as increase in G0/G1 phase accumulation at 10 uM after 24 hrs by FACS analysis. The class given is functional. Background: A flow cytometer gives signals particle by particle.
Series [12] concerns Plasmodium berghei. Briefly: Antiplasmodial activity against Plasmodium berghei NK65 infected in Swiss Webster mice (Mus musculus) assessed as average parasitaemia at 5 mg/kg, perorally administered 1 day after infection for 3 days measured after 28 days post infection. In kind it is functional. The following applies: route oral.
The test system of series [13] is Plasmodium berghei. Nature of the series: Antiplasmodial activity against Plasmodium berghei NK65 infected in Swiss Webster mice (Mus musculus) assessed as average parasitaemia at 10 mg/kg, perorally administered 1 day after infection for 3 days measured after 21 days post infection. The class given is functional. The following applies: route oral.
For series [14], the system named is Mycobacterium tuberculosis. Briefly: Antimycobacterial activity against Mycobacterium tuberculosis. The class given is functional.
Series [15] concerns HeLa. Briefly: Cell cycle arrest in human HeLa cells assessed as increase in S phase accumulation at 20 uM after 24 hrs by FACS analysis. In kind it is functional.
Series [16] deals with Plasmodium berghei. Briefly: Antiplasmodial activity against Plasmodium berghei NK65 infected in Swiss Webster mice (Mus musculus) assessed as average parasitaemia at 3.3 mg/kg, perorally administered 1 day after infection for 3 days measured after 7 days post infection. As to conditions: route oral. In kind it is functional. In short, it runs like this:
as §2

Series [17] relates to HeLa. Nature of the series: Cell cycle arrest in human HeLa cells assessed as increase in G0/G1 phase accumulation at 5 uM after 24 hrs by FACS analysis. The class given is functional.
The test system of series [18] is MDCK. Nature of the series: Apparent permeability across apical to basolateral side of MDCK cells expressing MDR. The class given is ADME, cell-based, Canis lupus familiaris. The following applies: dog. In short, it runs like this: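 MDR-MDCK cells (passage 12-40) seeded at 75,000 cells/cm2 and grown 8 days on Transwell inserts to a monolayer. Bidirectional transport over 2 h in HBSS pH 7.4 with test substance at 50 μM and caffeine (5 μM) as standard. Donor and receiver samples quantified by LC-MS. Cumulative amount transported plotted against time to derive apparent permeability.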

Series [19] deals with HeLa. Nature of the series: Cell cycle arrest in human HeLa cells assessed as increase in S phase accumulation at 3 uM after 24 hrs by FACS analysis. The class given is functional.

What is called ED50 is the midpoint of the dose-response relation. A low value points to greater potency. Usually inhibition in vivo stands for the share of the control response that was lost under treatment. By IC50 is commonly meant the concentration at which inhibition is half-maximal. As usually defined, the pIC50 is −log10 of the IC50, conventionally taken in molar units. By MIC is commonly meant the least concentration at which growth counts as inhibited. A high value points to a need for much substance. Usually Papp stands for the rate of passage across a membrane or cell layer, normalised by area and donor concentration.

SMILES strings stand for the structures. pIC50: −log10 of the molar value. Values after ≈ are worked out from the molar mass of the structure shown.

`O[C@]12C=C(c3nccc4c3[nH]c3ccccc34)[C@@H]3CCN(CCCC/C=C\CC1)C[C@@]31C[C@@H]3/C=C\CCCCN3[C@H]12` [MANZAMINE A] had an ED50 in series [1] of 0.57 mg/kg. In series [1], this compound displayed an ED90 of 1.7 mg/kg. Besides, the inhibition in vivo at 100 mg/kg in [2] and in [4] was 0% throughout. The same compound registered an IC50 in series [3] of 1 µg/mL (≈ 1.82 µM). The pIC50 in series [5] is 7.00. Further, the figures for the inhibition in vivo at 5 mg/kg in series [6], in [9] and in series [12] were 7.8%, 88% and 39.3%, respectively. The inhibition in vivo at 3.3 mg/kg in series [7] was 11.9%; in series [10], 25%; in series [16] it was 2.8%. Also, the inhibition in vivo at 10 mg/kg was determined as 100% in series [8] and 1.9% in series [13]. The Activity in [11] was 59.1%; in series [15], 67.2%; in [17], 56.3%; in series [19], 56.2%. This compound also registered an MIC in [14] of 1.56 µg/mL (≈ 2.84 µM). Moreover, the apparent permeability (Papp) in series [18] was determined as 0.87 ×10⁻⁶ cm/s.

Source of the values: ChEMBL document CHEMBL1157729, “Structure-activity relationship and mechanism of action studies of manzamine analogues for the control of neuroinflammation and cerebral infections” (J Med Chem, 2010).
